In ChEMBL document CHEMBL4145609, “Cytotoxic Drimane Sesquiterpenoids Isolated from Perenniporia maackiae” (2018):
Counter-ions that a name gives are not always drawn. Activity calls are given as the source filed them. No cut-off for these calls is given here.

Assays:
Assay type in all cases: functional
[1] = tested on: ACHN; assay: Cytotoxicity against human ACHN cells assessed as inhibition of cell proliferation measured after 72 hrs by sulforhodamine B assay
Method in brief: (§1)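 Cells seeded at 2 × 10^3 cells/well and exposed to a range of concentrations for 72 h, with adriamycin as reference. Fixed in 10% trichloroacetic acid overnight at 4 °C, stained with 0.4% SRB for 1 h, washed with 1% acetic acid, dye solubilized in 10 mM Tris, absorbance read at 690 nm. GI50 taken from dose–response curves corrected for starting cell count; mean of triplicates.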

[2] = tested on: HCT-15; assay: Cytotoxicity against human HCT15 cells assessed as inhibition of cell proliferation measured after 72 hrs by sulforhodamine B assay; details: for GI50: HCT-15, 72 h; method in brief: as §1
[3] = tested on: MDA-MB-231; assay: Cytotoxicity against human MDA-MB-231 cells assessed as inhibition of cell proliferation measured after 72 hrs by sulforhodamine B assay; details: for GI50: MDA-MB-231, 72 h; method in brief: as §1
[4] = tested on: NCI-H23; assay: Cytotoxicity against human NCI-H23 cells assessed as inhibition of cell proliferation measured after 72 hrs by sulforhodamine B assay; details: for GI50: NCI-H23, 72 h; method in brief: as §1
[5] = tested on: NUGC-3; assay: Cytotoxicity against human NUGC3 cells assessed as inhibition of cell proliferation measured after 72 hrs by sulforhodamine B assay; details: for GI50: NUGC-3, 72 h; method in brief: as §1
[6] = tested on: PC-3; assay: Cytotoxicity against human PC3 cells assessed as inhibition of cell proliferation measured after 72 hrs by sulforhodamine B assay; details: for GI50: PC-3, 72 h; method in brief: as §1

SMILES	GI50 [1] [nM]	GI50 [2] [nM]	GI50 [3] [nM]	GI50 [4] [nM]	GI50 [5] [nM]	GI50 [6] [µM]	Activity [1]	Activity [2]	Activity [3]	Activity [4]	Activity [5]	Activity [6]
CC1(C)CCC[C@@]2(C)[C@H]1C(=O)C=C1CO[C@@H](O)[C@@]12O	3600	5400	4000	4300	2300	4.6						
C[C@]1(CO)CCC[C@@]2(C)[C@H]1[C@H](O)C=C1CO[C@@H](O)[C@@]12O							inactive	inactive	inactive	inactive	inactive	inactive
CO[C@@H]1C=C2CO[C@@H](O)[C@]2(O)[C@@]2(C)CCCC(C)(C)[C@H]12							inactive	inactive	inactive	inactive	inactive	inactive
COc1cccc2c1C(=O)c1c(O)c3c(c(O)c1C2=O)C[C@@](O)(C(=O)CO)C[C@@H]3O[C@H]1C[C@H](N)[C@H](O)[C@H](C)O1 [DOXORUBICIN HYDROCHLORIDE]	70	50	70	80	70	0.09						
CC(=O)O[C@@H]1C=C2CO[C@@H](O)[C@]2(O)[C@@]2(C)CC[C@H](O)C(C)(C)[C@H]12							inactive	inactive	inactive	inactive	inactive	inactive
CO[C@H]1C=C2CO[C@@H](O)[C@]2(O)[C@@]2(C)CCCC(C)(C)[C@H]12	1200	1600	1500	1400	1900	2						
CC1(C)CCC[C@@]2(C)[C@H]1[C@@H](O)C=C1CO[C@@H](O)[C@@]12O	2000	1800	2300	2100	2400	6						
